# Assays:
# [1] = Stability of compound in phosphate buffer at pH 7.4 assessed as compound half life by HPLC-UV assay; assay type: physicochemical
# How it was run: (§1)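 Chemical hydrolysis in 0.02 M HCl buffer pH 1.3 (non-enzymatic simulated gastric fluid) or 0.02 M phosphate buffer pH 7.4, each containing 20% acetonitrile, at 37 °C. Started by adding the 10^-4 M acetonitrile stock. Samples taken over time and analyzed by HPLC-UV at 220 nm. Rate constants are means of triplicates.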
# [2] = Stability of compound in non-enzymatic stimulated-gastric fluid at pH 1.3 assessed as half life by HPLC-UV assay; assay type: physicochemical; details: non-enzymatic simulated gastric fluid; how it was run: as §1
# [3] = Cytotoxicity against Sprague-Dawley rat Cerebral cortex neuron assessed as cell viability at 0.1 uM incubated for 24 hrs by MTT assay relative to control; assay type: tissue-based; details: cerebral cortex neurons, read-out: Activity
# How it was run: (§2)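 Primary fetal rat cortical neurons, matured 8 days, treated 24 h at 37 °C with compound (0.1–100 µM; 0.5% DMSO or water vehicle). MTT 0.7 mg/ml was then added for 30 min at 37 °C, and formazan was extracted with isopropanol/formic acid (95:5) and read at 560 nm. Untreated control was set as 100% viability. Four independent experiments.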
# [4] = Cytotoxicity against Sprague-Dawley rat Cerebral cortex neuron assessed as cell viability at 1 uM incubated for 24 hrs by MTT assay relative to control; assay type: tissue-based; details: cerebral cortex neurons, read-out: Activity; how it was run: as §2
# [5] = Cytotoxicity against Sprague-Dawley rat Cerebral cortex neuron assessed as cell viability at 10 uM incubated for 24 hrs by MTT assay relative to control; assay type: tissue-based; details: cerebral cortex neurons, read-out: Activity; how it was run: as §2
# [6] = Cytotoxicity against Sprague-Dawley rat Cerebral cortex neuron assessed as cell viability at 25 uM incubated for 24 hrs by MTT assay relative to control; assay type: tissue-based; details: cerebral cortex neurons, read-out: Activity; how it was run: as §2
# [7] = Cytotoxicity against rat Sprague-Dawley Cerebral cortex neuron assessed as cell viability at 50 uM incubated for 24 hrs by MTT assay relative to control; assay type: tissue-based; details: cerebral cortex neurons, read-out: Activity; how it was run: as §2
# [8] = Cytotoxicity against Sprague-Dawley rat Cerebral cortex neuron assessed as cell viability at 100 uM incubated for 24 hrs by MTT assay relative to control; assay type: tissue-based; details: cerebral cortex neurons, read-out: Activity; how it was run: as §2
# [9] = Cytotoxicity against Sprague-Dawley rat Cerebral cortex neuron assessed as LDH activity at 0.1 uM incubated for 24 hrs by LDH assay (reference value: […]); assay type: tissue-based
# How it was run: (§3)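 Primary fetal rat cortical neurons, matured 8 days on poly-D-lysine, exposed 24 h at 37 °C to compound (0.1–100 µM; DMSO 0.5% or water vehicle). LDH released into 100 µl culture medium was measured by kit as the rate of NAD+ reduction (absorbance increase at 490 nm). Positive control was mitomycin C. Four independent experiments.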
# [10] = Cytotoxicity against Sprague-Dawley rat Cerebral cortex neuron assessed as LDH activity at 1 uM incubated for 24 hrs by LDH assay (reference value: […]); assay type: tissue-based; how it was run: as §3
# [11] = Cytotoxicity against Sprague-Dawley rat Cerebral cortex neuron assessed as LDH activity at 10 uM incubated for 24 hrs by LDH assay; assay type: tissue-based; how it was run: as §3
# [12] = Cytotoxicity against Sprague-Dawley rat Cerebral cortex neuron assessed as LDH activity at 25 uM incubated for 24 hrs by LDH assay (reference value: […]); assay type: tissue-based; how it was run: as §3
# [13] = Cytotoxicity against Sprague-Dawley rat Cerebral cortex neuron assessed as LDH activity at 50 uM incubated for 24 hrs by LDH assay (reference value: […]); assay type: tissue-based; how it was run: as §3
# [14] = Cytotoxicity against Sprague-Dawley rat Cerebral cortex neuron assessed as LDH activity at 100 uM incubated for 24 hrs by LDH assay (reference value: […]); assay type: tissue-based; how it was run: as §3
# [15] = Antioxidant activity in Sprague-Dawley rat Cerebral cortex neuron assessed as total antioxidant capacity by measuring trolox equivalents at 1 uM after 24 hrs; assay type: functional
# How it was run: (§4)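 Primary cerebral cortex neurons from rat fetuses, grown on poly-D-lysine in neurobasal medium with fetal calf serum (5% CO2, 37 °C), tested after 8 days in culture. Compounds in DMSO (0.5%) or sterile water were added and incubated 24 h at 37 °C. Cells were washed in ice-cold PBS and homogenized in 0.9% saline. Intracellular TAC (Trolox equiv.) and TOS (H2O2 equiv.) were read by kit. Ascorbic acid 10 µM (TAC) and H2O2 25 µM (TOS) served as positive controls. Four independent experiments.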
# [16] = Antioxidant activity in Sprague-Dawley rat Cerebral cortex neuron assessed as total antioxidant capacity by measuring trolox equivalents at 10 uM after 24 hrs; assay type: functional; how it was run: as §4
# [17] = Antioxidant activity in Sprague-Dawley rat Cerebral cortex neuron assessed as total antioxidant capacity by measuring trolox equivalents at 100 uM after 24 hrs; assay type: functional; how it was run: as §4
# [18] = Antioxidant activity in Sprague-Dawley rat Cerebral cortex neuron assessed as total oxidative stress level by measuring H2O2 equivalents at 1 uM after 24 hrs (reference value: 2.3 +/- 0.3 umol/L); assay type: functional; how it was run: as §4
# [19] = Antioxidant activity in Sprague-Dawley rat Cerebral cortex neuron assessed as total oxidative stress level by measuring H2O2 equivalents at 10 uM after 24 hrs (reference value: 2.3 +/- 0.3 umol/L); assay type: functional; how it was run: as §4
# [20] = Antioxidant activity in Sprague-Dawley rat Cerebral cortex neuron assessed as total oxidative stress level by measuring H2O2 equivalents at 50 uM after 24 hrs (reference value: 2.3 +/- 0.3 umol/L); assay type: functional; how it was run: as §4
# [21] = Antioxidant activity in Sprague-Dawley rat Cerebral cortex neuron assessed as total oxidative stress level by measuring H2O2 equivalents at 100 uM after 24 hrs (reference value: 2.3 +/- 0.3 umol/L); assay type: functional; how it was run: as §4
# [22] = Stability of compound in fasted state stimulated intestinal fluid at pH 1.3 assessed as half life in presence of 40 mg/ml pepsin by HPLC-UV assay; assay type: ADME; details: fasted state simulated intestinal fluid with pepsin
# How it was run: (§5)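 HCl buffer with pepsin or phosphate buffer with pancreatin (10 or 40 mg/ml), preincubated at 37 °C. Drug stock (50 µM in ethanol/fasted state intestinal fluid 1:9) added and shaken at 37 °C, 650 rpm. Samples quenched with ice-cold acetonitrile containing 0.5% formic acid, centrifuged at 2 °C, and the supernatant assayed by HPLC-UV. Three experiments.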
# [23] = Stability of compound in fasted state stimulated intestinal fluid at pH 7.4 assessed as half life in presence of 10 mg/ml pancreatin by HPLC-UV assay; assay type: ADME; details: fasted state simulated intestinal fluid with pancreatin; how it was run: as §5
# [24] = Stability of compound in fasted state stimulated intestinal fluid at pH 7.4 assessed as half life in presence of 40 mg/ml pancreatin by HPLC-UV assay; assay type: ADME; details: fasted state simulated intestinal fluid with pancreatin; how it was run: as §5
# [25] = Stability of compound in rat plasma assessed as half life by HPLC-UV assay; assay type: ADME, cell-free
# How it was run: (§6)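 Citrated human or rat plasma diluted to 80% with 0.02 M phosphate buffer pH 7.4, 37 °C with shaking. Compound added from a 1 mg/ml acetonitrile stock. Aliquots deproteinized with 0.01 M HCl in methanol, centrifuged, and analyzed by HPLC-UV (C8 column, KH2PO4/methanol pH 2.5, 220 nm). Remaining intact compound plotted against time. Three experiments.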
# [26] = Stability of compound in fasted state stimulated intestinal fluid at pH 1.3 assessed as rate of compound hydrolysis in presence of 10 mg/ml pepsin by HPLC-UV assay; assay type: ADME; details: isolated protein; how it was run: as §5
# [27] = Stability of compound in human plasma assessed as rate of compound hydrolysis by HPLC-UV assay; assay type: ADME, cell-free; how it was run: as §6
Structure (SMILES),half-life [1] [h],half-life [2] [h],"viability at 24 h, 0.1 µM [3] [%]","viability at 24 h, 1 µM [4] [%]","viability at 24 h, 10 µM [5] [%]","viability at 24 h, 25 µM [6] [%]","viability at 24 h, 50 µM [7] [%]","viability at 24 h, 100 µM [8] [%]",Activity [9] [mU/ml],Activity [10] [mU/ml],Activity [11] [mU/ml],Activity [12] [mU/ml],Activity [13] [mU/ml],Activity [14] [mU/ml],TAC [15] [mmol/L],TAC [16] [mmol/L],TAC [17] [mmol/L],Activity [18] [µmol/L],Activity [19] [µmol/L],Activity [20] [µmol/L],further results
COc1ccc(CN2CCN(C(=O)CCCCC3CCSS3)CC2)cc1 (centres undefined),238,240,98.1,97.4,96.1,95.3,92.7,89.3,0.28,0.3,0.3,0.29,0.34,0.34,11.2,10.9,10.8,0.5,0.5,0.5,Activity [21]: 0.5 µmol/L; half-life [22]: 23.7 h; half-life [23]: 60.9 h; half-life [24]: 41.6 h; half-life [25]: 4.13 h; Drug degradation [26]: 0.006 h⁻¹; Drug degradation [27]: 0.13 h⁻¹
O=C(CCCCC1CCSS1)N1CCN(Cc2ccc(F)cc2)CC1 (centres undefined),81,88,99.3,97.5,97.2,96,96.5,96.7,0.3,0.28,0.34,0.32,0.34,0.34,11.2,12.6,11.1,0.5,0.4,0.5,Activity [21]: 0.5 µmol/L; half-life [22]: 37.2 h; half-life [23]: 75.1 h; half-life [24]: 32.3 h; half-life [25]: 2.92 h; Drug degradation [26]: 0.007 h⁻¹; Drug degradation [27]: 0.165 h⁻¹
